From ChEMBL document CHEMBL1148429, “Penicillin-derived inhibitors that simultaneously target both metallo- and serine-beta-lactamases” (Bioorg Med Chem Lett, 2004)
Values after ≈ are worked out from the molar mass of the structure shown.

Key:
Escherichia coli [1] = assay: Synergic activity against IMP-1 beta lactamase produced by Escherichia coli in presence of piperacillin (1:1); R = Resistant; type: functional
Pseudomonas aeruginosa [2] = assay: Synergistic activity against VIM-1 beta lactamase produced by Pseudomonas aeruginosa presence of piperacillin (1:1); R = Resistant
Pseudomonas aeruginosa [3] = assay: Synergistic activity against VIM-7 beta lactamase produced by Pseudomonas aeruginosa presence of piperacillin (1:1); R = Resistant
Pseudomonas aeruginosa [4] = assay: Synergistic activity against VIM-7 beta lactamase produced by Pseudomonas aeruginosa presence of piperacillin (1:1) and compound 5c; R = Resistant
Escherichia coli [5] = assay: Synergic activity against IMP-1 beta lactamase produced by Escherichia coli in presence of piperacillin (1:1) and compound 5c; S = susceptible; type: functional
Outline: (§1)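 Synergy with piperacillin against metallo-β-lactamase-producing strains (IMP-1; SPM-1, VIM-1 or VIM-7 carriers). The initial screen used […] at a 1:1 antibiotic:inhibitor ratio. Inhibitor was tested with tazobactam or DVR-II-183 added as a serine β-lactamase inhibitor, or without one.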

Pseudomonas aeruginosa [6] = assay: Synergistic activity against SPM-1 beta lactamase produced by Pseudomonas aeruginosa in presence of piperacillin (1:1); R = Resistant
Pseudomonas aeruginosa [7] = assay: Synergistic activity against VIM-1 beta lactamase produced by Pseudomonas aeruginosa presence of piperacillin (1:1) and compound 5c; S = susceptible
Pseudomonas aeruginosa [8] = assay: Synergistic activity against SPM-1 beta lactamase produced by Pseudomonas aeruginosa in presence of piperacillin (1:1) and compound 5c; S = susceptible
Beta-lactamase TEM = Beta-lactamase TEM (Escherichia coli, UniProt P62593); assay: Beta-Lactamase inhibitory activity against representative class A (TEM-1) serine enzyme
Beta-lactamase TEM, sequence (P62593 whole entry): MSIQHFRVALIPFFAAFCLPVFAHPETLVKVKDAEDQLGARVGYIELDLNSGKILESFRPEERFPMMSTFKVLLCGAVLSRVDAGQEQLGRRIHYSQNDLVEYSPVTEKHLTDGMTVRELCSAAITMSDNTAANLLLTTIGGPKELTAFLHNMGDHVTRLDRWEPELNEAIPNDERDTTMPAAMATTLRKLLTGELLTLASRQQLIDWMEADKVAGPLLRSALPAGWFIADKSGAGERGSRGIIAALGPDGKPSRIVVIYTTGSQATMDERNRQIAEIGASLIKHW
Outline: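 Serine β-lactamase assay: inhibitor preincubated with enzyme for 4 min in 100 µL, then an aliquot transferred into dilute nitrocefin substrate (1 mL final). IC50 is expressed as the inhibitor concentration in the 100 µL incubation, from multiple experiments.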

[9] = biological target: T1, Metallo-beta-lactamase type 2 (Bacillus cereus, UniProt P14488); assay: Inhibition of class B (BCII) metallo-beta-lactamase representative enzyme
T1 sequence (P14488 whole entry): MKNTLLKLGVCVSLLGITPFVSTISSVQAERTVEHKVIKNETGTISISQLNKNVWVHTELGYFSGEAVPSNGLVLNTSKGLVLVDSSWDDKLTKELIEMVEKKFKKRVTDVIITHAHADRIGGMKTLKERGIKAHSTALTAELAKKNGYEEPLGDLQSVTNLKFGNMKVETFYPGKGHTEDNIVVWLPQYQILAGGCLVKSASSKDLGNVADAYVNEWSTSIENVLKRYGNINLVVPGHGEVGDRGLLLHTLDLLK
Outline: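 BCII metallo-β-lactamase assay: inhibitor and enzyme incubated together for 4 min in 970 µL, then concentrated nitrocefin added to 1 mL final volume. IC50 determined from nitrocefin hydrolysis.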

[10] = biological target: Beta-lactamase TEM (Escherichia coli) (UniProt P62593); assay: Beta-Lactamase inhibitory activity against representative class A (TEM-1) serine enzyme from Escherichia coli ATCC 35218 in presence of Piperacillin
Beta-lactamase TEM (Escherichia coli), sequence (P62593 whole entry): as the sequence (P62593 whole entry) above
Outline: (§2)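 MIC of piperacillin against β-lactamase-producing strains, with the piperacillin concentration varied and the inhibitor held constant at […].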

Staphylococcus aureus = assay: Antibacterial activity was determined against the Staphylococcus aureus ATCC 29213 in presence of Piperacillin; type: functional; outline: as §2
[11] = biological target: Beta-lactamase (Escherichia coli K-12) (UniProt P00811)
Beta-lactamase (Escherichia coli K-12), sequence (P00811 whole entry): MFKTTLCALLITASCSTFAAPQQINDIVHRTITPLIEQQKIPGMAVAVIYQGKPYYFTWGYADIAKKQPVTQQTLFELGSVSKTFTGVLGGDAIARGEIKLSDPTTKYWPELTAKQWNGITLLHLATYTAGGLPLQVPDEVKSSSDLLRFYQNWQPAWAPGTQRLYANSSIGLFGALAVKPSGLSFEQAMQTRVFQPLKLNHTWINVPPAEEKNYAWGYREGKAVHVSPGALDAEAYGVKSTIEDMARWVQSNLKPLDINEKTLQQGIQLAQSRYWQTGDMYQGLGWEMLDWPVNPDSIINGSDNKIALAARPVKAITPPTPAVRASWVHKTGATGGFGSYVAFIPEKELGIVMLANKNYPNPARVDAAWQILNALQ

Beta-lactamase L1 = Beta-lactamase L1 (Stenotrophomonas maltophilia, UniProt P52700); assay: Beta-Lactamase Inhibition of metallo-beta-lactamase representative class B (L1) enzyme
Beta-lactamase L1, sequence (P52700 whole entry): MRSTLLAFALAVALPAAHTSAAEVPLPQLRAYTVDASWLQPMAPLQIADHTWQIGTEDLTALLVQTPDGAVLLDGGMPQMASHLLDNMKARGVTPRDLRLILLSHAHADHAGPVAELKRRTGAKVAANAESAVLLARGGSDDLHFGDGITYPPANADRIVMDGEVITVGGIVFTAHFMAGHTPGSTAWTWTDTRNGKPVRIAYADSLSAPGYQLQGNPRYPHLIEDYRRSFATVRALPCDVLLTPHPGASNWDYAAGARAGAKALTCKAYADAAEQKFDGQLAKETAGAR
Outline: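 For the metallo enzyme, inhibitor and enzyme were preincubated for 4 min. Concentrated nitrocefin was then added to give the final assay volume, and IC50 was determined.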

[12] = Synergic activity against IMP-1 beta lactamase produced by Escherichia coli was determined in presence of Piperacillin; type: functional
Pseudomonas aeruginosa [13] = assay: Synergistic activity against VIM-7 beta lactamase produced by Pseudomonas aeruginosa in presence of Piperacillin; R = Resistant
[14] = Synergistic activity against VIM-7 beta lactamase produced by Escherichia coli in presence of Piperacillin; type: functional, plasmodium aeruginosa; conditions: Pseudomonas aeruginosa
[15] = Synergistic activity against VIM-1 beta lactamase produced by Pseudomonas aeruginosa in presence of Piperacillin
[16] = Synergistic activity against SPM-1 beta lactamase produced by Pseudomonas aeruginosa in presence of Piperacillin
Pseudomonas aeruginosa [17] = assay: Synergistic activity against VIM-1 beta lactamase produced by Pseudomonas aeruginosa in presence of Piperacillin; R = Resistant
Pseudomonas aeruginosa [18] = assay: Synergistic activity against VIM-1 beta lactamase produced by Pseudomonas aeruginosa in presence of Piperacillin and Tazobactam; R = Resistant
Pseudomonas aeruginosa [19] = assay: Synergistic activity against SPM-1 beta lactamase produced by Pseudomonas aeruginosa in presence of Piperacillin and Tazobactam; R = Resistant
Pseudomonas aeruginosa [20] = assay: Synergistic activity against VIM-7 beta lactamase produced by Pseudomonas aeruginosa in presence of Piperacillin and Tazobactam; R = Resistant
Escherichia coli [21] = assay: Synergic activity against IMP-1 beta lactamase produced by Escherichia coli in presence of Piperacillin and Tazobactam; S = susceptible; type: functional; outline: as §1

Q: For `C[C@@]1(COC(=O)Cc2ccc(O)c(O)c2)S[C@@H]2/C(=C\c3ccccn3)C(=O)N2[C@H]1C(=O)O`, which Activity (Escherichia coli [1]) is on record?
A: Resistant

Q: And the Activity (Pseudomonas aeruginosa [2])?
A: Resistant

Q: And the Activity (Pseudomonas aeruginosa [3])?
A: Resistant

Q: What about the Activity (Pseudomonas aeruginosa [4]) of the same compound?
A: Resistant

Q: What about the Activity (Escherichia coli [5]) of the same compound?
A: Susceptible

Q: And the Activity (Pseudomonas aeruginosa [6])?
A: Resistant

Q: And the Activity (Pseudomonas aeruginosa [7])?
A: Susceptible

Q: And the Activity (Pseudomonas aeruginosa [8])?
A: Susceptible

Q: Which IC50 (Beta-lactamase TEM) does the source give for `CC1(C)[C@H](C(=O)O)N2C(=O)[C@H](S)[C@H]2S1(=O)=O` here?
A: 69.2 µM

Q: And the IC50 [9]?
A: 106 µM

Q: And the MIC [10]?
A: > 128 µg/mL

Q: And the MIC (Staphylococcus aureus)?
A: 8 µg/mL

Q: What about the MIC [11] of the same compound?
A: 2 µg/mL (≈ 7.54 µM)

Q: And the IC50 (Beta-lactamase L1)?
A: 7.6 µM

Q: With `CC1(C)S[C@@H]2[C@@H](CO)C(=O)N2[C@H]1C(=O)O` as the compound, how does the IC50 (Beta-lactamase TEM) read?
A: 275 µM

Q: What about the IC50 [9] of the same compound?
A: > 200 µM

Q: What about the MIC [10] of the same compound?
A: > 128 µg/mL

Q: What about the MIC (Staphylococcus aureus) of the same compound?
A: 8 µg/mL

Q: What about the MIC [11] of the same compound?
A: 4 µg/mL (≈ 17.3 µM)

Q: What about the IC50 (Beta-lactamase L1) of the same compound?
A: > 200 µM

Q: For `C[C@]1(Cn2ccnn2)[C@H](C(=O)[O-])N2C(=O)C[C@H]2S1(=O)=O.[Na+]` [TAZOBACTAM SODIUM], which IC50 [9] is on record?
A: > 200 µM

Q: And the MIC [12]?
A: > 128 µg/mL

Q: What about the Activity (Pseudomonas aeruginosa [13]) of the same compound?
A: Resistant

Q: What about the MIC [10] of the same compound?
A: 1 µg/mL

Q: And the MIC (Staphylococcus aureus)?
A: 1 µg/mL

Q: And the MIC [11]?
A: 0.5 µg/mL

Q: What about the MIC [14] of the same compound?
A: > 128 µg/mL

Q: And the MIC [15]?
A: > 128 µg/mL

Q: And the MIC [16]?
A: > 128 µg/mL

Q: What about the Activity (Pseudomonas aeruginosa [17]) of the same compound?
A: Resistant

Q: What about the IC50 (Beta-lactamase L1) of the same compound?
A: > 200 µM

Q: Which IC50 (Beta-lactamase TEM) does the source give for `CC1(C)S[C@@H]2[C@H](CS)C(=O)N2[C@H]1C(=O)O` here?
A: 601 µM

Q: And the IC50 [9]?
A: 2.9 µM

Q: And the MIC [10]?
A: > 128 µg/mL

Q: And the MIC (Staphylococcus aureus)?
A: 2 µg/mL

Q: What about the MIC [11] of the same compound?
A: 2 µg/mL (≈ 8.09 µM)

Q: And the Activity (Pseudomonas aeruginosa [18])?
A: Resistant

Q: What about the Activity (Pseudomonas aeruginosa [19]) of the same compound?
A: Resistant

Q: What about the Activity (Pseudomonas aeruginosa [20]) of the same compound?
A: Resistant

Q: What about the IC50 (Beta-lactamase L1) of the same compound?
A: 32.1 µM

Q: What about the Activity (Escherichia coli [21]) of the same compound?
A: Susceptible

Q: Which IC50 [9] does the source give for `CC1(C)[C@H](C(=O)O)N2C(=O)[C@H](CO)[C@H]2S1(=O)=O` here?
A: > 200 µM

Q: And the MIC [10]?
A: 8 µg/mL

Q: And the MIC (Staphylococcus aureus)?
A: 2 µg/mL

Q: And the MIC [11]?
A: 0.25 µg/mL (≈ 0.95 µM)

Q: And the IC50 (Beta-lactamase L1)?
A: > 200 µM

Q: What does the source list for `CC1(C)S[C@@H]2[C@H](S)C(=O)N2[C@H]1C(=O)O`?
A: IC50 (Beta-lactamase TEM): > 1000 µM; IC50 [9]: 17.8 µM; MIC [10]: > 128 µg/mL; MIC (Staphylococcus aureus): 8 µg/mL; MIC [11]: 2 µg/mL (≈ 8.57 µM); IC50 (Beta-lactamase L1): 41.4 µM

Q: Which IC50 [9] does the source give for `CC1(C)[C@H](C(=O)O)N2C(=O)[C@H](CS)[C@H]2S1(=O)=O` here?
A: 12 µM

Q: And the MIC [10]?
A: 32 µg/mL

Q: And the MIC (Staphylococcus aureus)?
A: 4 µg/mL

Q: And the MIC [11]?
A: 0.5 µg/mL (≈ 1.79 µM)

Q: What about the Activity (Pseudomonas aeruginosa [18]) of the same compound?
A: Resistant

Q: And the Activity (Pseudomonas aeruginosa [19])?
A: Resistant

Q: What about the Activity (Pseudomonas aeruginosa [20]) of the same compound?
A: Resistant

Q: What about the IC50 (Beta-lactamase L1) of the same compound?
A: 0.3 µM

Q: What about the Activity (Escherichia coli [21]) of the same compound?
A: Susceptible
